Measurements published in ChEMBL document CHEMBL3526049 (Drug Metab Dispos, 2012).

Tests used:
[1] = Half life in BCRP knockout Sprague-Dawley rat at 1 mg/kg, iv by LC-MS/MS analysis; assay type: ADME, organism-based; set-up: dose 1 mg/kg, route intravenous; conditions: in vivo
Procedure, shortened: (§1)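 Male Sprague-Dawley rats (knockout or wild type matched for age and weight), femoral artery and vein cannulated, at least 2 days recovery. Crossover design: IV bolus 1 mg/kg on day 0 (saline with 0.2 M equivalents HCl), oral gavage 10 mg/kg on day 3 (water with 0.2 M equivalents HCl). Arterial plasma sampled to 24 h (Mdr1a oral arm to 4 h). Analysed by LC-MS/MS and noncompartmental analysis.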

[2] = Half life in wild-type Sprague-Dawley rat at 10 mg/kg, po by LC-MS/MS analysis; assay type: ADME, organism-based; set-up: dose 10 mg/kg, route oral; conditions: in vivo; procedure, shortened: as §1
[3] = Half life in MRP2 knockout Sprague-Dawley rat at 10 mg/kg, po by LC-MS/MS analysis; assay type: ADME, organism-based; set-up: dose 10 mg/kg, route oral; conditions: in vivo; procedure, shortened: as §1
[4] = AUC (infinity) in MDR1A knockout Sprague-Dawley rat at 1 mg/kg, iv by LC-MS/MS analysis; assay type: ADME, organism-based; set-up: time infinity, dose 1 mg/kg, route intravenous; conditions: plasma
[5] = in vivo; conditions: Sprague-Dawley, rat, plasma, po, 10 mg/kg
[6] = Oral bioavailability in wild-type Sprague-Dawley rat at 10 mg/kg by LC-MS/MS analysis; assay type: ADME, organism-based; conditions: in vivo; procedure, shortened: as §1
[7] = in vivo; conditions: Sprague-Dawley, rat, po, 10 mg/kg
[8] = Volume of distribution at steady state in wild-type Sprague-Dawley rat at 1 mg/kg, iv by LC-MS/MS analysis; assay type: ADME, organism-based; set-up: dose 1 mg/kg, route intravenous; conditions: in vivo, read-out: Vdss; procedure, shortened: as §1
[9] = Tmax in BCRP knockout Sprague-Dawley rat at 10 mg/kg, po by LC-MS/MS analysis; assay type: ADME, organism-based; set-up: dose 10 mg/kg, route oral; conditions: in vivo; procedure, shortened: as §1
[10] = system: Rattus norvegicus; experiment: Toxicity in MDR1A knockout Sprague-Dawley rat assessed as stupor at 10 mg/kg, po after 4 hrs; assay type: organism-based; set-up: dose 10 mg/kg, route oral; conditions: in vivo
Procedure, shortened: (§2)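 Independent veterinary staff recorded clinical central signs. After oral dosing, animals were observed 1–2 h post-dose and again at 4 h, when sampling stopped and the animals were discontinued.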

[11] = Half life in BCRP knockout Sprague-Dawley rat at 10 mg/kg, po by LC-MS/MS analysis; assay type: ADME, organism-based; set-up: dose 10 mg/kg, route oral; conditions: in vivo; procedure, shortened: as §1
[12] = Cmax in MRP2 knockout Sprague-Dawley rat at 10 mg/kg, po by LC-MS/MS analysis; assay type: ADME, organism-based; set-up: dose 10 mg/kg, route oral; conditions: in vivo; procedure, shortened: as §1
[13] = system: Rattus norvegicus; experiment: Toxicity in MDR1A knockout Sprague-Dawley rat assessed as lethargic behavior at 1 mg/kg, iv; assay type: organism-based; set-up: dose 1 mg/kg, route intravenous; conditions: in vivo
[14] = Volume of distribution at steady state in MRP2 knockout Sprague-Dawley rat at 1 mg/kg, iv by LC-MS/MS analysis; assay type: ADME, organism-based; set-up: dose 1 mg/kg, route intravenous; conditions: in vivo, read-out: Vdss; procedure, shortened: as §1
[15] = system: Rattus norvegicus; experiment: Toxicity in MDR1A knockout Sprague-Dawley rat assessed as eye protrusion at 10 mg/kg, po after 1 to 2 hrs; assay type: organism-based; set-up: dose 10 mg/kg, route oral; conditions: in vivo; procedure, shortened: as §2
[16] = Cmax in BCRP knockout Sprague-Dawley rat at 10 mg/kg, po by LC-MS/MS analysis; assay type: ADME, organism-based; set-up: dose 10 mg/kg, route oral; conditions: in vivo; procedure, shortened: as §1
[17] = AUC (infinity) in wild-type Sprague-Dawley rat at 1 mg/kg, iv by LC-MS/MS analysis; assay type: ADME, organism-based; set-up: time infinity, dose 1 mg/kg, route intravenous; conditions: plasma
[18] = Tmax in MDR1A knockout Sprague-Dawley rat at 10 mg/kg, po by LC-MS/MS analysis; assay type: ADME, organism-based; set-up: dose 10 mg/kg, route oral; conditions: in vivo; procedure, shortened: as §1
[19] = in vivo; conditions: Sprague-Dawley, rat, plasma, po, 10 mg/kg; remark: listed apart in the source
[20] = Volume of distribution at steady state in BCRP knockout Sprague-Dawley rat at 1 mg/kg, iv by LC-MS/MS analysis; assay type: ADME, organism-based; set-up: dose 1 mg/kg, route intravenous; conditions: in vivo, read-out: Vdss; procedure, shortened: as §1
[21] = Tmax in MRP2 knockout Sprague-Dawley rat at 10 mg/kg, po by LC-MS/MS analysis; assay type: ADME, organism-based; set-up: dose 10 mg/kg, route oral; conditions: in vivo; procedure, shortened: as §1
[22] = Half life in wild-type Sprague-Dawley rat at 1 mg/kg, iv by LC-MS/MS analysis; assay type: ADME, organism-based; set-up: dose 1 mg/kg, route intravenous; conditions: in vivo; procedure, shortened: as §1
[23] = system: Rattus norvegicus; experiment: Toxicity in MDR1A knockout Sprague-Dawley rat assessed as lacrimation at 10 mg/kg, po after 1 to 2 hrs; assay type: organism-based; set-up: dose 10 mg/kg, route oral; conditions: in vivo; procedure, shortened: as §2
[24] = in vivo; conditions: Sprague-Dawley, rat, plasma, po, 10 mg/kg; remark: listed apart in the source
[25] = AUC (infinity) in BCRP knockout Sprague-Dawley rat at 1 mg/kg, iv by LC-MS/MS analysis; assay type: ADME, organism-based; set-up: time infinity, dose 1 mg/kg, route intravenous; conditions: plasma
[26] = Oral bioavailability in MDR1A knockout Sprague-Dawley rat at 10 mg/kg by LC-MS/MS analysis; assay type: ADME, organism-based; conditions: in vivo; procedure, shortened: as §1
[27] = system: Rattus norvegicus; experiment: Toxicity in MDR1A knockout Sprague-Dawley rat assessed as shallow breathing at 10 mg/kg, po after 1 to 2 hrs; assay type: organism-based; set-up: dose 10 mg/kg, route oral; conditions: in vivo; procedure, shortened: as §2
[28] = Cmax in wild-type Sprague-Dawley rat at 10 mg/kg, po by LC-MS/MS analysis; assay type: ADME, organism-based; set-up: dose 10 mg/kg, route oral; conditions: in vivo; procedure, shortened: as §1
[29] = in vivo; conditions: Sprague-Dawley, rat, po, 10 mg/kg; remark: listed apart in the source
[30] = system: Rattus norvegicus; experiment: Toxicity in MDR1A knockout Sprague-Dawley rat assessed as hypoactive behavior at 10 mg/kg, po after 1 to 2 hrs; assay type: organism-based; set-up: dose 10 mg/kg, route oral; conditions: in vivo; procedure, shortened: as §2
[31] = AUC (infinity) in MRP2 knockout Sprague-Dawley rat at 1 mg/kg, iv by LC-MS/MS analysis; assay type: ADME, organism-based, Plasma; set-up: time infinity, dose 1 mg/kg, route intravenous; conditions: Sprague-Dawley, plasma
[32] = Oral bioavailability in BCRP knockout Sprague-Dawley rat at 10 mg/kg by LC-MS/MS analysis; assay type: ADME, organism-based; conditions: in vivo; procedure, shortened: as §1
[33] = Oral bioavailability in MRP2 knockout Sprague-Dawley rat at 10 mg/kg by LC-MS/MS analysis; assay type: ADME, organism-based; conditions: in vivo; procedure, shortened: as §1
[34] = Half life in MDR1A knockout Sprague-Dawley rat at 1 mg/kg, iv by LC-MS/MS analysis; assay type: ADME, organism-based; set-up: dose 1 mg/kg, route intravenous; conditions: in vivo; procedure, shortened: as §1
[35] = Half life in MRP2 knockout Sprague-Dawley rat at 1 mg/kg, iv by LC-MS/MS analysis; assay type: ADME, organism-based; set-up: dose 1 mg/kg, route intravenous; conditions: in vivo
Procedure, shortened: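 Male Sprague-Dawley rats (knockout or wild type matched for age and weight), femoral artery and vein cannulated, at least 2 days recovery. Crossover design: IV bolus 1 mg/kg on day 0 (saline with 0.2 M equivalents HCl), oral gavage 10 mg/kg on day 3 (water with 0.2 M equivalents HCl). Analysed by LC-MS/MS and noncompartmental analysis.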

[36] = system: Rattus norvegicus; experiment: Toxicity in MDR1A knockout Sprague-Dawley rat assessed as mortality at 10 mg/kg, po after 4 hrs; assay type: organism-based; set-up: dose 10 mg/kg, route oral; conditions: in vivo; procedure, shortened: as §2
[37] = Tmax in wild-type Sprague-Dawley rat at 10 mg/kg, po by LC-MS/MS analysis; assay type: ADME, organism-based; set-up: dose 10 mg/kg, route oral; conditions: in vivo; procedure, shortened: as §1
[38] = Cmax in MDR1A knockout Sprague-Dawley rat at 10 mg/kg, po by LC-MS/MS analysis; assay type: ADME, organism-based; set-up: dose 10 mg/kg, route oral; conditions: in vivo; procedure, shortened: as §1
[39] = Volume of distribution at steady state in MDR1A knockout Sprague-Dawley rat at 1 mg/kg, iv by LC-MS/MS analysis; assay type: ADME, organism-based; set-up: dose 1 mg/kg, route intravenous; conditions: in vivo, read-out: Vdss; procedure, shortened: as §1

For `CN(C)C(=O)C(CCN1CCC(O)(c2ccc(Cl)cc2)CC1)(c1ccccc1)c1ccccc1` [LOPERAMIDE], the half-life [1] was 1.5 h, the half-life [2] was 13 h and the half-life [3] was 13 h. For the same compound, the AUC(0-inf) [4] was 243 ng·h/mL, the AUC(0-inf) [5] was 1020 ng·h/mL and the bioavailability [6] was 16%. It also gave an AUC(0-t) at 4 h [7] of 184 ng·h/mL, a Vd [8] of 9 L/kg and a Tmax [9] of 0.7 h. The Activity [10] was “Toxic”, the half-life [11] was 15 h and the Cmax [12] was 60 ng/mL. The Activity [13] was “Toxic”, the Vd [14] was 21.2 L/kg and the Activity [15] was “Toxic”. It also gave a Cmax [16] of 69 ng/mL, an AUC(0-inf) [17] of 131 ng·h/mL and a Tmax [18] of 0.8 h. For the same compound, the AUC(0-inf) [19] was 980 ng·h/mL, the Vd [20] was 11.5 L/kg and the Tmax [21] was 0.4 h. The half-life [22] was 1 h, the Activity [23] was “Toxic” and the AUC(0-inf) [24] was 806 ng·h/mL. For the same compound, the AUC(0-inf) [25] was 161 ng·h/mL, the bioavailability [26] was 34% and the Activity [27] was “Toxic”. The Cmax [28] was 90 ng/mL, the AUC(0-t) at 4 h [29] was 651 ng·h/mL and the Activity [30] was “Toxic”. The AUC(0-inf) [31] was 122 ng·h/mL, the bioavailability [32] was 40% and the bioavailability [33] was 60%. The half-life [34] was 1.5 h, the half-life [35] was 1.1 h and the Activity [36] was “Toxic”. The Tmax [37] was 0.3 h, the Cmax [38] was 226 ng/mL and the Vd [39] was 7.9 L/kg.
